Data as given in paper PMC4969713 (Journal of Alzheimer's Disease, 2016).
Like-named read-outs stand apart in the source and are kept apart here.

Experiments:
male BALB/c mice [1] = assay: Elevated Plus-Maze; assay type: in vivo; details: IP, Buspirone 5 mg/kg; for locomotion (total number of arm visits): M1 5 or 20 mg/kg, M2 1 and 5 mg/kg; for anxiolytic effect (open/closed arm time and visits, defecations): M2 0.05, 0.5, 1.0, 5.0 mg/kg
Summary of the method: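 Elevated plus-maze in mice. Read-outs were open/closed arm time ratio, open/closed visit ratio, defecations and total visits. Each treated group was compared with the placebo group by Student t-test.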

male SHK mice = assay: Apomorphine-induced disruption of pre-pulse inhibition; assay type: in vivo; details: IP; apomorphine 20 mg/kg; Haloperidol 1 mg/kg
Summary of the method: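 Male SHK mice received apomorphine as the pro-psychotic agent to disrupt pre-pulse inhibition. Groups: untreated control, apomorphine alone, haloperidol 1 mg/kg as positive control, and test compound at several doses. Groups were compared with the apomorphine-only group by Student test.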

male BALB/c mice [2] = assay: Elevated Platform test; assay type: in vivo; details: IP; Lorazepam 0.05 mg/kg, AVN-101 0.2 mg/kg; initial 2 min
BALB/c mice [3] = assay: Open Field test; assay type: in vivo; details: IP; Lorazepam 0.05 mg/kg, AVN-101 0.2 mg/kg
Summary of the method: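 Male BALB/c mice received lorazepam 30 min or test compound 5 min before testing; controls received saline, with at least 8 per group. Time in the central zone was recorded during a 10-min exploration. Comparison with the control group used ANOVA with Fisher LSD.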

5-HT2B receptor = 5-HT2B receptor (Homo sapiens, UniProt P41595); details: cited from earlier work
Sequence of 5-HT2B receptor (P41595 whole entry): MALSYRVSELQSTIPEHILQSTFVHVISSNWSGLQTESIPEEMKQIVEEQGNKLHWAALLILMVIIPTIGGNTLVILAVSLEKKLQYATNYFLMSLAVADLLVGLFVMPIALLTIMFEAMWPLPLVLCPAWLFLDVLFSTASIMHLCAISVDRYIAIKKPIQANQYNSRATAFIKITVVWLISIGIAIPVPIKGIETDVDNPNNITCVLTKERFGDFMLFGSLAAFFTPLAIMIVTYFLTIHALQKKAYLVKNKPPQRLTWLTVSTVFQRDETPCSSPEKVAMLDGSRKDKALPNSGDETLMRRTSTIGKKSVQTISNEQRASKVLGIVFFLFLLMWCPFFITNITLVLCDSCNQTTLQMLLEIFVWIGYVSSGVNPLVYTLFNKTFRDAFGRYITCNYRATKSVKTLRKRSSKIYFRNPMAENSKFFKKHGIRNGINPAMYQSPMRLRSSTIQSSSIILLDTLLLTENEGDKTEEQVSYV

5-HT2C receptor [4] = target: T1, 5-HT2C receptor (Homo sapiens, UniProt P28335); details: cited from earlier work
T1 sequence (P28335 33-458): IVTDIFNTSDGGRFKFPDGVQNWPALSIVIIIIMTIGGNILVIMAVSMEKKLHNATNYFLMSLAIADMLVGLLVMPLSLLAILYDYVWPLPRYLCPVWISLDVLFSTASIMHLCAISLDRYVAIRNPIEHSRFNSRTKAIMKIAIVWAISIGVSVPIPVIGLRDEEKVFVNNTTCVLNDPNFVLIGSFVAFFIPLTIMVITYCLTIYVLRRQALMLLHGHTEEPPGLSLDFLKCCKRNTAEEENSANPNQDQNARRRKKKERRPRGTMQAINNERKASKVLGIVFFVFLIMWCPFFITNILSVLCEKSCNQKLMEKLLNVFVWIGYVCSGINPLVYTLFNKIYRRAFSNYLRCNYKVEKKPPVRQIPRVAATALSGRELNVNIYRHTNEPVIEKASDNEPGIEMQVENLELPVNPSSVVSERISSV

5-HT1B receptor = details: cited from earlier work
5-HT2A receptor [5] = target: T2, 5-HT2A receptor (Homo sapiens, UniProt P28223); details: cited from earlier work
T2 sequence (P28223 whole entry): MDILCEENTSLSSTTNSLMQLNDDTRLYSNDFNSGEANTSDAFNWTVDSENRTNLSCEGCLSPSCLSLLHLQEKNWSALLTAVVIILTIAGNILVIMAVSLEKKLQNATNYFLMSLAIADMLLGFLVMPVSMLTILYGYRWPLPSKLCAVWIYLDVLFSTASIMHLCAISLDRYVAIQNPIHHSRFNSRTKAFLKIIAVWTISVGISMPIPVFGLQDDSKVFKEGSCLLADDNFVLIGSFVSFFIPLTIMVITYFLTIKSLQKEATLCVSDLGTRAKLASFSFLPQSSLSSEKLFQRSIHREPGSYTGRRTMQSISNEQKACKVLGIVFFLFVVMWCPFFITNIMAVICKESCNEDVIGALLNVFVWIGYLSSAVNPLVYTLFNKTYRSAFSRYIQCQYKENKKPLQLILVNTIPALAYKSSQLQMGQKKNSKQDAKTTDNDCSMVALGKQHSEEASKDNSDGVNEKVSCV

5-HT7 receptor [6] = target: T3, 5-HT7 receptor (Homo sapiens, UniProt P34969); details: cited from earlier work
T3 sequence (P34969 whole entry): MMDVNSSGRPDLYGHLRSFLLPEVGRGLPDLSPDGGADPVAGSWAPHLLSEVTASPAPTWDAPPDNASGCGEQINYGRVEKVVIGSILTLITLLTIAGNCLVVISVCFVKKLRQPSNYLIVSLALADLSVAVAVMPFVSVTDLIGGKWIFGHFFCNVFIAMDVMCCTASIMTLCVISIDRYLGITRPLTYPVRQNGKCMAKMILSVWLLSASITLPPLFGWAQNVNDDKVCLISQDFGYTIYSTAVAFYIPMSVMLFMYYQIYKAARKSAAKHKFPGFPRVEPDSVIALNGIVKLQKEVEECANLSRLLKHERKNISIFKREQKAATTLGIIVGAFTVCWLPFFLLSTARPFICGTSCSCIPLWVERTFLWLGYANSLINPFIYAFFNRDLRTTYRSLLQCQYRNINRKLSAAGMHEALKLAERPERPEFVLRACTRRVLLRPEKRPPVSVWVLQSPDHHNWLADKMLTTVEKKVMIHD

5-HT1A receptor = 5-HT1A receptor (Homo sapiens, UniProt P08908); details: Table 2; cited from earlier work
Adrenergic α1A = Adrenergic α1A (Homo sapiens, UniProt P35348); assay: Radioligand competition, adrenergic α1A; assay type: binding
Sequence of Adrenergic α1A (P35348 whole entry): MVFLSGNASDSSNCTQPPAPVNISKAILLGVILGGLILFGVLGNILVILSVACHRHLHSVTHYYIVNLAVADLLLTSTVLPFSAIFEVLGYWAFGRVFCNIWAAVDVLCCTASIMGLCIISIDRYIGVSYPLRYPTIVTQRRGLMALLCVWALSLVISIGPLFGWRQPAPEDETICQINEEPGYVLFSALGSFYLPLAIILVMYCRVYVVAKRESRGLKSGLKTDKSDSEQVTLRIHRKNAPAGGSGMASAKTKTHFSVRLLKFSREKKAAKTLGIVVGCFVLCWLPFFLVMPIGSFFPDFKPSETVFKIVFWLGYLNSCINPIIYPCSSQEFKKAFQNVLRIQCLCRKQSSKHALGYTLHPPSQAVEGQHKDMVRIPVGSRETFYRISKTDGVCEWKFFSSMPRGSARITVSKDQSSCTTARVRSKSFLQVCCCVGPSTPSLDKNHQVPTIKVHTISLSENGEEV

[7] = Phase I pharmacokinetics, single PO dose; assay type: in vivo, human; details: for AUC0 - >∞ / Cmax / T1/2: label = substance analyzed, Means ± SD
5-HT4 receptor = 5-HT4 receptor (Homo sapiens, UniProt Q13639); assay: Target panel binding, 5-HT4
histamine H2 receptor = histamine H2 receptor (Homo sapiens, UniProt P25021); assay: Radioligand binding competition, histamine H2
Sequence of histamine H2 receptor (P25021 whole entry): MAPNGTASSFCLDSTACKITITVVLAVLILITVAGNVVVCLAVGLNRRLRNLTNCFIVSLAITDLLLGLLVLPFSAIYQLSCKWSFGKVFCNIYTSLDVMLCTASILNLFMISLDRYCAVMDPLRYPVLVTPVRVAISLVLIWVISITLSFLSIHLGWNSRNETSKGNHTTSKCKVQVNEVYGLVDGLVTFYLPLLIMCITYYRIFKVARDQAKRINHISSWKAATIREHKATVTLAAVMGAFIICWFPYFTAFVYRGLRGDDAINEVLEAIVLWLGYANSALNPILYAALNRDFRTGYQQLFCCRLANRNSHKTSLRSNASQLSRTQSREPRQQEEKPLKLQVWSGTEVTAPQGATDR

5-HT3 receptor = 5-HT3 receptor (Homo sapiens, UniProt P46098); assay: Target panel binding, 5-HT3
Sequence of 5-HT3 receptor (P46098 24-478): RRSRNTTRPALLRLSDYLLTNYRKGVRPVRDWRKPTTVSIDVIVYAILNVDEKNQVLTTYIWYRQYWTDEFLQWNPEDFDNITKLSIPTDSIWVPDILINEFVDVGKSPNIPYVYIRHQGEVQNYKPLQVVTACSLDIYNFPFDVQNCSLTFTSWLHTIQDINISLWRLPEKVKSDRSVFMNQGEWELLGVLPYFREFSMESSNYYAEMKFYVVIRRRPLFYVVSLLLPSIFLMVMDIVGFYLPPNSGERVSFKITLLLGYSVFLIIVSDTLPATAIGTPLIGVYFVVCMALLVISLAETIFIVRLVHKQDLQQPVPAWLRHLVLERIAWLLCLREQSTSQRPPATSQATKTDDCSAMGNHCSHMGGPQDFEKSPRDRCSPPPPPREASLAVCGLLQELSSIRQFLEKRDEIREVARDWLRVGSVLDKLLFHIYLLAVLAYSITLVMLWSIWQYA

5-HT2C receptor [8] = target: T1, 5-HT2C receptor; assay: Radioligand binding competition, 5-HT2C
5-HT2A receptor [9] = target: T2, 5-HT2A receptor; assay: Radioligand binding competition, 5-HT2A
5-HT7 receptor [10] = target: T3, 5-HT7 receptor; assay: Radioligand binding competition, 5-HT7
histamine H1 receptor = histamine H1 receptor (Homo sapiens, UniProt P35367); assay: Radioligand binding competition, histamine H1
Sequence of histamine H1 receptor (P35367 whole entry, species assumed): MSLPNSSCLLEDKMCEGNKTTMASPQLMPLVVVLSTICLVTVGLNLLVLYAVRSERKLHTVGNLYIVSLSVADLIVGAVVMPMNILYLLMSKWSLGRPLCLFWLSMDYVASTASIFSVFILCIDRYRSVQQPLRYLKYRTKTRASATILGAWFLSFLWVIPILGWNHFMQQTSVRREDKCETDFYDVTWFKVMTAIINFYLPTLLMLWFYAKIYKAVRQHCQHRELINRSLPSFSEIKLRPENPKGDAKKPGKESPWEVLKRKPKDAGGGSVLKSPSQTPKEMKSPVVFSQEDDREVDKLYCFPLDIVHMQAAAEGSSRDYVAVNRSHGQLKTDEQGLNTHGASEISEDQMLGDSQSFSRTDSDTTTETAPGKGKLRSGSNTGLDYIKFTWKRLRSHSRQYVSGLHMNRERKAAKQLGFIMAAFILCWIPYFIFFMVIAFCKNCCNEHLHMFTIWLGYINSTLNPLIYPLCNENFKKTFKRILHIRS

5-HT6 receptor = 5-HT6 receptor (Homo sapiens, UniProt P50406); assay: Radioligand binding competition, 5-HT6
Adrenergic α2A = Adrenergic α2A (Homo sapiens, UniProt P08913); assay: Radioligand competition, adrenergic α2A; assay type: binding
Sequence of Adrenergic α2A (P08913 whole entry): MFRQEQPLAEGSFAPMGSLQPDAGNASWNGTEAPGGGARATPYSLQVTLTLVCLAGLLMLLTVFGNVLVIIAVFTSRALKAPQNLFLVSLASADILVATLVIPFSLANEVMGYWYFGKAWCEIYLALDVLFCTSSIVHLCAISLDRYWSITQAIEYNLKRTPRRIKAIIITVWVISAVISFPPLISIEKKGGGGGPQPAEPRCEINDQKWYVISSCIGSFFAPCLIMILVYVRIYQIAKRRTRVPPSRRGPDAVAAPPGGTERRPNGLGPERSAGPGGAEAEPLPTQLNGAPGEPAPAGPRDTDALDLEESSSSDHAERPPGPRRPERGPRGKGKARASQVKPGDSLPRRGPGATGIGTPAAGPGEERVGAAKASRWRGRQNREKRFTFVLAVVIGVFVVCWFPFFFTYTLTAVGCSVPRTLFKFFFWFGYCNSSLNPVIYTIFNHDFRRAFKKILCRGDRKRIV

Pharmacokinetics in dogs = assay type: in vivo, dogs (Beagle); details: for AUC0 - >∞ / Cmax / T1/2 / Tmax: label = substance analyzed
hERG potassium channel = hERG potassium channel (Homo sapiens, UniProt Q12809); assay: hERG single cell patch clamp in HEK cells; details: potassium currents, patch clamp
Sequence of hERG potassium channel (Q12809 whole entry): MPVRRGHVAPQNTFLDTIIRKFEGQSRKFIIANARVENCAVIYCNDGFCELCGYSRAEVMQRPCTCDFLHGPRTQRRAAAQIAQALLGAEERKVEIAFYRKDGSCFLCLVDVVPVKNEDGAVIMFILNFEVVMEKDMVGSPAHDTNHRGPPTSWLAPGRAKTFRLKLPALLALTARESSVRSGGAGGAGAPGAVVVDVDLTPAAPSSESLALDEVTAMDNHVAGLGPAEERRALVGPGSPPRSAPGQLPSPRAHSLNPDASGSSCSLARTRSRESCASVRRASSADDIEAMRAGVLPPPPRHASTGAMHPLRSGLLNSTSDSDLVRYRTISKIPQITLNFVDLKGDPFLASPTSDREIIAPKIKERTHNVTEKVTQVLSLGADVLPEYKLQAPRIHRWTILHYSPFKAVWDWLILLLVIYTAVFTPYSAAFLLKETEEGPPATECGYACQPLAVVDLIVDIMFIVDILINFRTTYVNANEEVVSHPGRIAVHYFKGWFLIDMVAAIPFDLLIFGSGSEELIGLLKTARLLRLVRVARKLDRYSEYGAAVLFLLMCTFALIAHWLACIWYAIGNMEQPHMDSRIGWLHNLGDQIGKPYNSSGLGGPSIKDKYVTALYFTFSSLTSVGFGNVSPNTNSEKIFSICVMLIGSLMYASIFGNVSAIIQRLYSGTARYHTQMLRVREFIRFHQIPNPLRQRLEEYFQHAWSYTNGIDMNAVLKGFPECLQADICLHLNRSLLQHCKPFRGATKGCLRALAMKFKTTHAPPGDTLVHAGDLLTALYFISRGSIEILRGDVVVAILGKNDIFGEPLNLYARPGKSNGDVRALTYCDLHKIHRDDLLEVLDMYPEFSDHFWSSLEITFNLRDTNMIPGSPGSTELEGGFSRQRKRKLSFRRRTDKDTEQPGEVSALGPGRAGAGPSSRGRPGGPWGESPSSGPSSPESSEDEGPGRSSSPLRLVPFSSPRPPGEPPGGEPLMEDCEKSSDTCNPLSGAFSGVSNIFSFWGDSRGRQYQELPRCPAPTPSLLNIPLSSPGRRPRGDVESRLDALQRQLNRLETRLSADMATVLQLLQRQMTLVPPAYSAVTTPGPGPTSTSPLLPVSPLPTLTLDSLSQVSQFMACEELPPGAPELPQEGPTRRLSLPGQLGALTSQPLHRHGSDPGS

Caco-2 permeability = details: human
male BALB/c mice [11] = assay: Novel object recognition, scopolamine-induced; assay type: in vivo; details: 1.0 mg/kg scopolamine; memantine 10 mg/kg; SB-742457 0.2 or 1.0 mg/kg
Summary of the method: (§1)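 All drugs were dissolved in saline and given IP; control animals received saline vehicle. Each group had at least 8 male BALB/c mice. Read-out was novel object recognition index, reported as mean ± SE.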

male BALB/c mice [12] = assay: Novel object recognition, MK-801-induced; assay type: in vivo; details: 0.2 mg/kg MK-801; memantine 10 mg/kg; SB-742457 0.2 or 1.0 mg/kg
Summary of the method: as §1

male BALB/c mice [13] = details: acute pre-dosing; cited from earlier work
male BALB/c mice [14] = assay: Passive avoidance, scopolamine-induced amnesia, mice; assay type: in vivo; details: highest dose tested, 1 mg/kg
BALB/c mice [15] = assay: Morris water maze, scopolamine-induced amnesia; assay type: in vivo; details: IP; AVN-101 0.2 mg/kg; Tacrine 3 mg/kg; donepezil 1 mg/kg; scopolamine 1.5 mg/kg
Summary of the method: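 Scopolamine-induced amnesia model in male BALB/c mice. Read-out was time spent in the quadrant where the escape platform had been during the two preceding training days, reported as mean ± SE.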

Monkeys (Macaca mulatta) = assay: Q-T interval, monkeys; assay type: in vivo; details: 15 mg/kg IV
femur bone marrow cells = assay: Chromosomal aberrations in femur bone marrow cells; assay type: in vivo, mice; details: 20 mg/kg PO single dose, males
Summary of the method: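 Mice 8–12 weeks old, male and female, were dosed orally with test compound or cyclophosphamide 20 mg/kg. Schedule was single dose with kill at 24 h, or qd for 5 days with kill 6 h after the last dose. Colchicine 4 mg/kg was given orally 2.5 h before decapitation. Femur marrow was put into 0.55% KCl at 37°C for 15 min, then spun. Scoring covered 100 metaphases per animal (500 per group), expressed as % aberrant cells.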

BALB/c mice [16] = assay: Passive avoidance, MK-801-induced amnesia, mice; assay type: in vivo; details: IP

O=C1CC2(CCCC2)CC(=O)N1CCCCN1CCN(c2ncccn2)CC1 [Buspirone, reference compound]
locomotion (total number of arm visits) (male BALB/c mice [1]): had no effect on total number of arm visits
anxiolytic effect (open/closed arm time and visits, defecations) (male BALB/c mice [1]): clear anxiolytic effects

O=C(CCCN1CCC(O)(c2ccc(Cl)cc2)CC1)c1ccc(F)cc1 [Haloperidol, reference compound]
effect on apomorphine-induced disruption of PPI (male SHK mice): able to prevent

O=C1Nc2ccc(Cl)cc2C(c2ccccc2Cl)=NC1O (centres unmarked) [Lorazepam, reference compound]
duration of freezing behavior (male BALB/c mice [2]): significantly reduced duration of the freezing behavior
time spent in the central area (BALB/c mice [3]): significant anxiolytic effect

Fc1ccc2c(CCNCc3cccc(OCC(F)(F)C(F)F)c3)c[nH]c2c1 [Lu AE58054]
Ki (5-HT2B receptor; Table 2): > 4.1 µM
Ki (5-HT2C receptor [4]; Table 2): 0.25 µM
Ki (5-HT1B receptor; Table 2): > 10 µM
Ki (5-HT2A receptor [5]; Table 2): 0.083 µM
Ki (5-HT7 receptor [6]; Table 2): > 10 µM
binding affinity (5-HT7 receptor [6]): very low, if any
Ki (5-HT1A receptor): 2.3 µM

Cc1ccc2c(c1)c1c(n2CC(O)c2ccccc2)CCN(C)C1 (centres unmarked) [M1, 2-(2,8-dimethyl-1,2,3,4-tetrahydro-pyrido[[4,3-b]]indol-5-yl)-1-phenyl-ethan-ol]
affinity compared to AVN-101 (Adrenergic α1A): practically same affinity
AUC0 - >∞ ([7]; AVN-101 PO 2 mg): 0.22 ± 0.116 ng·h/mL
Cmax ([7]; AVN-101 PO 2 mg): 0.0561 ± 0.0182 ng/mL
T1/2 ([7]; AVN-101 PO 2 mg): 2.49 ± 1.2 h
AUC0 - >∞ ([7]; AVN-101 PO 4 mg): 0.555 ± 0.297 ng·h/mL
Cmax ([7]; AVN-101 PO 4 mg): 0.112 ± 0.0381 ng/mL
T1/2 ([7]; AVN-101 PO 4 mg): 2.48 ± 1.27 h
AUC0 - >∞ ([7]; AVN-101 PO 10 mg): 1.41 ± 0.688 ng·h/mL
Cmax ([7]; AVN-101 PO 10 mg): 0.292 ± 0.176 ng/mL
T1/2 ([7]; AVN-101 PO 10 mg): 2.8 ± 1.71 h
AUC0 - >∞ ([7]; AVN-101 PO 20 mg): 3.1 ± 0.87 ng·h/mL
Cmax ([7]; AVN-101 PO 20 mg): 0.635 ± 0.311 ng/mL
T1/2 ([7]; AVN-101 PO 20 mg): 3.85 ± 0.56 h
Tmax ([7]; after PO AVN-101): around 1 h
interaction (5-HT4 receptor): Neither AVN-101 nor its metabolites, M1 and M2, seem to interact
lower affinity compared to AVN-101 (histamine H2 receptor): 9 fold
interaction (5-HT3 receptor): Neither AVN-101 nor its metabolites, M1 and M2, seem to interact
lower affinity compared to AVN-101 (5-HT2C receptor [8]): 7 fold
lower affinity compared to AVN-101 (5-HT2A receptor [9]): 2 fold
Ki (5-HT7 receptor [10]): 0.00772 µM
Ki (histamine H1 receptor): ~0.048 µM
lower affinity compared to AVN-101 (histamine H1 receptor): 83 fold
lower affinity compared to AVN-101 (5-HT6 receptor): 4 fold
locomotion (total number of arm visits) (male BALB/c mice [1]): some reduction in mice locomotor activity
anxiolytic effect (open/closed arm time and visits, defecations) (male BALB/c mice [1]): clear anxiolytic effects
lower affinity compared to AVN-101 (Adrenergic α2A): 3 fold
Fabs (Pharmacokinetics in dogs; M1 PO 5 mg/kg vs IV 1 mg/kg): 8.4%
AUC0 - >∞ (Pharmacokinetics in dogs; after AVN-101 IV 2 mg/kg): 264.6 ng·min/mL
Cmax (Pharmacokinetics in dogs; after AVN-101 IV 2 mg/kg): 5.7 ng/mL
T1/2 (Pharmacokinetics in dogs; after AVN-101 IV 2 mg/kg): 0.857 h
Tmax (Pharmacokinetics in dogs; after AVN-101 IV 2 mg/kg): 0.083 h
AUC0 - >∞ (Pharmacokinetics in dogs; after AVN-101 PO 10 mg/kg): 8,995 min×ng/mL
Cmax (Pharmacokinetics in dogs; after AVN-101 PO 10 mg/kg): 30.1 ng/mL
T1/2 (Pharmacokinetics in dogs; after AVN-101 PO 10 mg/kg): 2.582 h
Tmax (Pharmacokinetics in dogs; after AVN-101 PO 10 mg/kg): 1 h
AUC0 - >∞ (Pharmacokinetics in dogs; after M1 IV 1 mg/kg): 25,894 min×ng/mL
Cmax (Pharmacokinetics in dogs; after M1 IV 1 mg/kg): 4,550 ng/mL
T1/2 (Pharmacokinetics in dogs; after M1 IV 1 mg/kg): 0.958 h
Tmax (Pharmacokinetics in dogs; after M1 IV 1 mg/kg): 0.017 h
AUC0 - >∞ (Pharmacokinetics in dogs; after M1 PO 5 mg/kg): 10,828 min×ng/mL
Cmax (Pharmacokinetics in dogs; after M1 PO 5 mg/kg): 43 ng/mL
T1/2 (Pharmacokinetics in dogs; after M1 PO 5 mg/kg): 2.308 h
Tmax (Pharmacokinetics in dogs; after M1 PO 5 mg/kg): 2 h
IC50 (hERG potassium channel): 1.63 µM

COC(=O)c1ccccc1-c1c2ccc(=N)cc-2oc2cc(N)ccc12 [Rhodamine123, reference compound]
Papp (Caco-2 permeability): 0.6 ± 0.2 ×10⁻⁶ cm/s
Papp B→A (Caco-2 permeability): 6.8 ± 0.4 ×10⁻⁶ cm/s

O=S(=O)(c1ccccc1)c1cnc2c(N3CCNCC3)cccc2c1 [SB-742457]
radioligand displacement (5-HT2B receptor; at 1μM): 88%
radioligand displacement (5-HT2C receptor [4]; at 1μM): 85%
effect on deficit in novel object recognition (male BALB/c mice [11]): not statistically effective
radioligand displacement (5-HT1B receptor; at 1μM): 86%
radioligand displacement (5-HT2A receptor [5]; at 1μM): 91%
effect on deficit in novel object recognition (male BALB/c mice [12]): not statistically effective
IC50 (5-HT7 receptor [10]): 1.27 µM
effective dose range, scopolamine-induced amnesia passive avoidance (male BALB/c mice [13]): 0.5 to 4.5 mg/kg
preventative effect (male BALB/c mice [14]): very mild preventative effect
binding inhibition (5-HT7 receptor [6]; at 1μM): ~25%

Nc1c2c(nc3ccccc13)CCCC2 [Tacrine]
effect on scopolamine-induced amnesia (time in platform quadrant) (BALB/c mice [15]): significant prevention

CCCCc1oc2ccccc2c1C(=O)c1cc(I)c(OCCN(CC)CC)c(I)c1 [amiodaron, reference compound]
effect on heart rate (Monkeys (Macaca mulatta)): no effect on the heart rate

O=P1(N(CCCl)CCCl)NCCCO1 (centres unmarked) [cyclophosphomide, reference compound]
Cells with multiple aberrations (femur bone marrow cells): 6.2%
Total altered metaphases (%) (femur bone marrow cells): 20.8 ± 1.8%
cells with aberration, Double fragment (femur bone marrow cells): 0.4%
cells with aberration, Single fragment (femur bone marrow cells): 19.8%
cells with aberration, exchanges (femur bone marrow cells): 1.0%
cells with aberration, gaps (femur bone marrow cells): 0.2%

COc1cc2c(cc1OC)C(=O)C(CC1CCN(Cc3ccccc3)CC1)C2 (centres unmarked) [donepezil]
effect on scopolamine-induced amnesia (time in platform quadrant) (BALB/c mice [15]): not as effective

CC12CC3CC(C)(C1)CC(N)(C3)C2 [memantine]
effect on deficit in novel object recognition (male BALB/c mice [11]): not statistically effective
effect on deficit in novel object recognition (male BALB/c mice [12]): not statistically effective
effect on MK-801-induced amnesia (BALB/c mice [16]): not active
